Tests used:
[1] = AUC (0 to 6 hrs) in rat at 10 mg/kg, po; type: ADME, organism-based; set-up: time < 6 hr, dose 10 mg/kg, route oral; settings: plasma
How it was run: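 Rats were dosed orally at 10 mpk in 0.4% methylcellulose, n=2 per compound. Plasma was sampled at 8 time points up to 6 h, and exposure was reported as AUC0-6 h.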

[2] = Cytotoxicity against human hepatoma cells after 3 days by MTS assay; type: cell-based
How it was run: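 MTS cell proliferation assay on replicon cells handled as in the replicon activity assay (seeded one day before, 0.5% DMSO, 10% FBS, serial dilutions), read 3 days after dosing. CC50 is the concentration giving 50% inhibition relative to vehicle-treated cells.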

[3] = system: Hepatitis C virus; experiment: Antiviral activity against Hepatitis C virus 1b con1 infected in human hepatoma cells assessed as decrease in replicon RNA level after 3 days by RT-PCR analysis; type: functional, organism-based, Hepacivirus hominis; settings: genotype 1b Con1, 72 h
How it was run: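 Con1 genotype 1b replicon cells were seeded at 5000 cells/well one day before treatment. Compound in DMSO was added (final 0.5% DMSO, 10% FBS) as 10 serial twofold dilutions in triplicate. Cells were harvested 3 days after dosing. Replicon RNA was quantified by real-time RT-PCR (Taqman), normalized to GAPDH RNA, and EC50 was calculated.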

[4] = Drug uptake in rat liver at 10 mg/kg, po at 6 hrs; type: ADME, organism-based; set-up: dose 10 mg/kg, route oral; settings: read-out: Drug uptake
How it was run: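 Rats were dosed orally at 10 mpk in 0.4% methylcellulose, n=2. Animals were sacrificed at 6 h, and liver was harvested and processed to measure compound concentration (liver C6 h).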

[5] = Cytotoxicity against human hepatoma cells assessed as decrease in GADPH RNA level after 3 days by Rt-PCR analysis; type: cell-based

AUC(0-t) at 6 h [1]	EC50 [3]	concentration at 6 h [4]	SMILES	CC50 at 72 h [2]	CC50 at 72 h [5]
0.8 µM·h	0.02 µM	1260 ng/g	CCCc1nccc2sc(-c3c(C)nc(N[C@H](C)c4ccc(OC(F)(F)F)cc4)nc3N[C@@H]3C[C@H](CO)[C@@H](O)[C@H]3O)nc12	13 µM	13 µM
3.2 µM·h	0.026 µM	8500 ng/g	Cc1nc(N[C@H](C)c2ccc(OC(F)(F)F)cc2)nc(N[C@@H]2C[C@H](CO)[C@@H](O)[C@H]2O)c1-c1nc2c(C(C)C)nccc2s1	10 µM	11 µM
–	0.059 µM	–	COC(=O)CCc1nccc2sc(-c3c(C)nc(N[C@H](C)c4ccc(OC(F)(F)F)cc4)nc3N[C@@H]3C[C@H](CO)[C@@H](O)[C@H]3O)nc12	14 µM	23 µM
–	0.037 µM	–	Cc1nc(N[C@H](C)c2ccc(OC(F)(F)F)cc2)nc(N[C@@H]2C[C@H](CO)[C@@H](O)[C@H]2O)c1-c1nc2c(N)nccc2s1	> 25 µM	25 µM
–	0.038 µM	–	Cc1cc2sc(-c3c(C)nc(N[C@H](C)c4ccc(OC(F)(F)F)cc4)nc3N[C@@H]3C[C@H](CO)[C@@H](O)[C@H]3O)nc2cn1	> 25 µM	25 µM
–	0.703 µM	–	Cc1cc2sc(-c3c(C)nc(N[C@H](C)c4ccc(OC(F)(F)F)cc4)nc3N[C@@H]3C[C@H](CO)[C@@H](O)[C@H]3O)nc2c(C2CC2)n1	24 µM	21 µM
–	0.069 µM	–	CCc1cc2sc(-c3c(C)nc(N[C@H](C)c4ccc(OC(F)(F)F)cc4)nc3N[C@@H]3C[C@H](CO)[C@@H](O)[C@H]3O)nc2c(CC)n1	13 µM	12 µM
0.3 µM·h	0.052 µM	–	CNc1nc(C)c(-c2nc3cnccc3s2)c(N[C@@H]2C[C@H](CO)[C@@H](O)[C@H]2O)n1	20 µM	14 µM
7.5 µM·h	0.557 µM	1400 ng/g	Cc1nc(N(C)C)nc(N[C@@H]2C[C@H](CO)[C@@H](O)[C@H]2O)c1-c1nc2cnccc2s1	> 25 µM	25 µM
–	0.016 µM	–	Cc1nc(NCC(F)(F)F)nc(N[C@@H]2C[C@H](CO)[C@@H](O)[C@H]2O)c1-c1nc2cnccc2s1	> 25 µM	25 µM
–	0.124 µM	–	Cc1nc(N)nc(N[C@@H]2C[C@H](CO)[C@@H](O)[C@H]2O)c1-c1nc2cnccc2s1	18 µM	25 µM
0.4 µM·h	0.008 µM	192 ng/g	Cc1nc(NCC2CC2)nc(N[C@@H]2C[C@H](CO)[C@@H](O)[C@H]2O)c1-c1nc2cnccc2s1	5 µM	3 µM
0.2 µM·h	0.009 µM	368 ng/g	CCOCCNc1nc(C)c(-c2nc3cnccc3s2)c(N[C@@H]2C[C@H](CO)[C@@H](O)[C@H]2O)n1	16 µM	25 µM
1.4 µM·h	0.125 µM	276 ng/g	Cc1nc(NC2CC2)nc(N[C@@H]2C[C@H](CO)[C@@H](O)[C@H]2O)c1-c1nc2cnccc2s1	19 µM	25 µM
–	1.68 µM	–	Cc1nc(NCC2CCN(C)CC2)nc(N[C@@H]2C[C@H](CO)[C@@H](O)[C@H]2O)c1-c1nc2cnccc2s1	> 25 µM	25 µM
0.2 µM·h	0.168 µM	29 ng/g	Cc1nc(Nc2ccccc2)nc(N[C@@H]2C[C@H](CO)[C@@H](O)[C@H]2O)c1-c1nc2cnccc2s1	> 25 µM	25 µM

AUC(0-t) at 6 h [1]	EC50 [3]	concentration at 6 h [4]	SMILES	CC50 at 72 h [2]	CC50 at 72 h [5]
–	0.003 µM	–	Cc1nc(NCc2ccccc2)nc(N[C@@H]2C[C@H](CO)[C@@H](O)[C@H]2O)c1-c1nc2cnccc2s1	14 µM	25 µM
–	0.001 µM	–	Cc1nc(NCc2c(F)cccc2F)nc(N[C@@H]2C[C@H](CO)[C@@H](O)[C@H]2O)c1-c1nc2cnccc2s1	10 µM	4 µM
–	0.003 µM	–	Cc1nc(NCc2ccc(OC(F)(F)F)cc2)nc(N[C@@H]2C[C@H](CO)[C@@H](O)[C@H]2O)c1-c1nc2cnccc2s1	25 µM	25 µM
0.1 µM·h	0.012 µM	100 ng/g	COc1cc(CCNc2nc(C)c(-c3nc4cnccc4s3)c(N[C@@H]3C[C@H](CO)[C@@H](O)[C@H]3O)n2)cc(OC)c1	19 µM	25 µM
0.2 µM·h	0.301 µM	100 ng/g	Cc1nc(N(C)Cc2ccccc2)nc(N[C@@H]2C[C@H](CO)[C@@H](O)[C@H]2O)c1-c1nc2cnccc2s1	> 25 µM	25 µM
0.2 µM·h	0.007 µM	104 ng/g	Cc1nc(N[C@H](C)c2ccccc2)nc(N[C@@H]2C[C@H](CO)[C@@H](O)[C@H]2O)c1-c1nc2cnccc2s1	> 25 µM	25 µM
0.1 µM·h	0.222 µM	77 ng/g	Cc1nc(N[C@@H](C)c2ccccc2)nc(N[C@@H]2C[C@H](CO)[C@@H](O)[C@H]2O)c1-c1nc2cnccc2s1	> 25 µM	25 µM
–	6.2 µM	–	Cc1nc(NC(C)(C)c2ccccc2)nc(N[C@@H]2C[C@H](CO)[C@@H](O)[C@H]2O)c1-c1nc2cnccc2s1	> 25 µM	25 µM
–	3.17 µM	–	Cc1ccc(C2(Nc3nc(C)c(-c4nc5cnccc5s4)c(N[C@@H]4C[C@H](CO)[C@@H](O)[C@H]4O)n3)CC2)cc1	> 25 µM	25 µM
0.1 µM·h	0.114 µM	116 ng/g	Cc1ccc([C@@H](C)Nc2nc(C)c(-c3nc4cnccc4s3)c(N[C@@H]3C[C@H](CO)[C@@H](O)[C@H]3O)n2)cc1	> 25 µM	25 µM
–	0.222 µM	–	Cc1nc(N[C@H](C)c2ccc(F)cc2)nc(N[C@@H]2C[C@H](CO)[C@@H](O)[C@H]2O)c1-c1nc2cnccc2s1	25 µM	25 µM
–	0.017 µM	–	Cc1nc(N[C@H](C)c2ccc(-c3cnn(C)c3)cc2)nc(N[C@@H]2C[C@H](CO)[C@@H](O)[C@H]2O)c1-c1nc2cnccc2s1	25 µM	25 µM
0.1 µM·h	0.037 µM	17 ng/g	COc1cc(OC)cc([C@@H](C)Nc2nc(C)c(-c3nc4cnccc4s3)c(N[C@@H]3C[C@H](CO)[C@@H](O)[C@H]3O)n2)c1	25 µM	25 µM
0.5 µM·h	0.017 µM	506 ng/g	Cc1nc(N[C@H](C)c2ccccc2OC(F)(F)F)nc(N[C@@H]2C[C@H](CO)[C@@H](O)[C@H]2O)c1-c1nc2cnccc2s1	23 µM	24 µM
5.8 µM·h	0.02 µM	6000 ng/g	CCc1nccc2sc(-c3c(C)nc(N[C@H](C)c4ccc(OC(F)(F)F)cc4)nc3N[C@@H]3C[C@H](CO)[C@@H](O)[C@H]3O)nc12	7 µM	7 µM

Reference: ChEMBL document CHEMBL2069243, “Synthesis and SAR of pyridothiazole substituted pyrimidine derived HCV replication inhibitors” (Bioorg Med Chem Lett, 2012)
